# Hits are enriched below; roughly 2.5% of the tested compounds scored in any of these assays.
# TRPN1 ag – zebrafish TRPN1 (NompC) channel agonism | AID 1424 | HEK293 zebrafish TRPN1-YFP, Fluo-8 calcium fluorescence; 100% = response to 87 µM carbachol | 220,000 compounds, 0.18% hits | activation, % at 3 µM;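 active = activation above its plate's cutoff, the mean activation of test wells on that plate plus 3 SD, cut at about 19% in these data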
#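 Material – zebrafish TRPN1-YFP in HEK293 cells · Doses – 3 µM single point · Schedule – dye 1 h 37 °C plus 30 min RT · Signal – Fluo-8 calcium fluorescence, excitation 470-495 nm, emission 515-575 nm · Read-out – % activation versus carbachol response · Control set – carbachol high, DMSO low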
# OX1R antag-1 – human HCRTR1 antagonism; inhibition, % at 5 µM; 330,000 compounds, 0.43% hits; CHO/OX1R cells, Fluo-8 calcium fluorescence, orexin A;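 active = inhibition above its plate's threshold, mean inhibition of all tested compounds on the plate plus 3 SD, cut at about 37% in these data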
# Target sequence (O43613 whole entry, looked up): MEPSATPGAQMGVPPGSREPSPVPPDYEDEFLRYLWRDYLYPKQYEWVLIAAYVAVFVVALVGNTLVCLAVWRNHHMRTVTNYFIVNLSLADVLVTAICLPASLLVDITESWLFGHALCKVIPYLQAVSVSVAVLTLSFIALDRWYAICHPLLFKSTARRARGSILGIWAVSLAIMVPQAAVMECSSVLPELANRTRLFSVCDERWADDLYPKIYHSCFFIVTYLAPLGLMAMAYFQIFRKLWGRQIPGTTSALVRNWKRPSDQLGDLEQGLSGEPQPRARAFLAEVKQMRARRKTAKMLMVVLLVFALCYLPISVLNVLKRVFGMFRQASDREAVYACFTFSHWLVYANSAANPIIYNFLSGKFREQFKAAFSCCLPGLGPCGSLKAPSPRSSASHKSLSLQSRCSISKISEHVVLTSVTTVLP
# CHO parental Ca – signal in parental CHO cells, OX1R antagonist counter-screen | parental CHO-K1, ATP-induced calcium, Fluo-8 fluorescence | 330,000 compounds, 0.63% hits | inhibition, % at 5.6 µM | AID 463079;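 active = inhibition above that plate's mean sample inhibition plus 3 SD, cut at about 26% in these data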
#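 Material: parental CHO cells / Compound: single nominal dose of 5.6 µM per compound / Signal: Fluo-8 fluorescence / Replicates: singlicate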
# TRPML3 ag – activates the human TRPML3 channel; Q8TDD5; HEK293 TRPML3-YFP, Fluo-8 calcium fluorescence; 100% = the carbachol control signal; activation, % at 3 µM; 220,000 compounds, 0.29% hits;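 active = activation above its plate's cutoff, the mean activation of the plate's test wells plus 3 SD, cut at about 12% in these data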
#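 Material: HEK293 cells stably carrying human TRPML3-YFP; compound dosing: single dose, 3 µM final nominal compound, 0.3% DMSO final; incubation: 1-h 37 °C dye load, 5-s basal, 120-s post-compound reads; technique: Fluo-8 intracellular calcium fluorescence, excitation 470-495 nm, emission 515-575 nm; read-out basis: percent activation from peak-to-basal fluorescence ratio, scaled between DMSO and carbachol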
# OX1R antag-2 – OX1R (human) antagonism; O43613; OX1R-expressing cells, FRET antagonist read-out; inhibition, % at 6.6 µM; 330,000 compounds, 1.8% hits; AID 485270; in the data active = inhibition mostly above about 38%, no sharp cut-off; inactive = mostly below about 40%
# Numbers stand for hits; 0 = inactive; - = no result given.
SMILES,TRPN1 ag,OX1R antag-1,CHO parental Ca,TRPML3 ag,OX1R antag-2
COc1cc(C(=O)Nc2scc(-c3ccc(Br)cc3)c2C(=O)O)cc(OC)c1OC,-,0,0,-,54
C/C(=N\NC(=O)CCC(=O)NCc1ccccc1)c1ccc([N+](=O)[O-])cc1,-,0,0,-,0
Cc1cccc(C(=O)NNC(=S)NC(=O)c2cccs2)c1,-,0,33.5,-,0
COc1ccc(-c2cc(=O)n(CCC#N)[nH]2)cc1,0,0,0,0,0
CC(=O)c1c(C)[nH]c(C(=O)OCC(=O)Nc2cc(Cl)ccc2[N+](=O)[O-])c1C,0,0,27,0,48
COc1ccc([N+](=O)[O-])cc1NC(=O)C1CCCN1S(=O)(=O)c1cccs1 (stereo not given),-,0,0,-,0
Cc1ccc2c(c1)[C@@H]1CN(C)CC[C@@H]1N2S(=O)(=O)c1ccc([N+](=O)[O-])cc1,0,0,0,0,44
NC(=O)Nn1c(CCC(=O)O)ccc1-c1ccc(Cl)cc1,0,0,0,0,0
CCOc1ccc(N2C(=O)CC(NCCc3c[nH]c4ccccc34)C2=O)cc1 (stereo not given),0,0,0,0,61
O=C(Nc1cccc(Cl)c1)Nc1csc([N+](=O)[O-])c1,19,0,62,12,50
O=C(COc1ncnc2cc([N+](=O)[O-])ccc12)NC1CCCCC1,0,0,0,0,56.2
O=C(Nc1nc(-c2cccs2)cs1)c1ccc(Cl)cc1,0,0,0,0,0
CC(C)CC1NC(=O)c2ccc(Cl)cc2-n2c1nc1ccc(Cl)cc1c2=O (stereo not given),-,0,0,-,0
C[C@H](CO)N1C[C@H](C)[C@@H](CN(C)Cc2ccc(-c3ccccc3)cc2)Oc2c(NS(=O)(=O)c3cn(C)cn3)cccc2C1=O,-,0,0,-,0
CCn1c2ccccc2c2cc(/C=N/NC(=O)c3ccc(O)cc3)ccc21,0,0,0,0,76
Cc1ccc2c(CN3CCN(Cc4ccc5c(c4)OCO5)CC3)cc(=O)oc2c1C,0,0,0,0,0
O=C(COc1ncnc2cc([N+](=O)[O-])ccc12)N(CCc1ccccc1)Cc1ccccc1,0,54.0,72.4,0,0
COc1cc(NC(=O)c2ccccc2OCc2ccccc2)cc(OC)c1OC,-,0,0,-,45
CCOC(=O)C1CCCN(S(=O)(=O)c2ccc(S(=O)(=O)N(CC)CC)cc2)C1 (stereo not given),0,47,51,0,0
Cc1cc(C(=O)COc2cccnc2[N+](=O)[O-])c(C)n1Cc1cccs1,0,0,0,0,0
Cc1cc(C)c(NC(=O)CNC(=O)COC(=O)Cc2cccs2)c(C)c1,-,0,0,-,0
N#Cc1ccsc1NC(=O)C1CCCN1S(=O)(=O)c1cccs1 (stereo not given),-,0,0,-,53
COc1cccc(/C=C2\CC(C)Cc3c2nc2ccccc2c3C(=O)O)c1OC (stereo not given),-,0,0,-,75.4
O=C(COC(=O)c1ccc2c(c1)S(=O)(=O)c1ccccc1C2=O)NC1CC1,0,0,0,0,51
Cc1nc2ccccc2nc1SCC(=O)c1ccccc1,0,0,52.0,0,0
SMILES,TRPN1 ag,OX1R antag-1,CHO parental Ca,TRPML3 ag,OX1R antag-2
O=C(Cc1ccccc1)Nc1cccc(-c2nnc(-c3ccco3)o2)c1,0,0,0,0,0
COCCn1c(=O)[nH]c2cc(C(=O)N3CCN(c4ccccc4)CC3)ccc2c1=O,-,0,0,-,0
N=c1c(C(=O)NCc2ccccc2)cc2c(=O)n3ccccc3nc2n1CCCN1CCOCC1,-,0,0,-,45
O=C(c1nn2c(C(F)(F)F)cc(-c3ccccc3)nc2c1Cl)N1CCOCC1,0,0,0,0,0
Cc1ccc(-c2c(C(=O)N/N=C/c3c[nH]c4ccccc34)nnn2-c2nonc2N)cc1,-,0,0,-,0
Cc1c(-n2c(O)c(C3=c4ccccc4=NC3=O)sc2=O)c(=O)n(-c2ccccc2)n1C,0,0,0,0,0
COC(=O)CSc1nc2ccc(NC(=O)CSc3nnnn3Cc3ccccc3)cc2s1,0,51,51,0,0
COc1ccc(-c2cc(C(=O)OCC(=O)N3CCOCC3)c3ccccc3n2)cc1,-,0,0,-,55.1
O=c1[nH]cnc2ncc(-c3ccc(O)cc3)nc12,-,0,0,-,59.6
O=C(Nc1ccncc1)Nc1cccc(Cl)c1,-,0,0,-,0
Cc1ccnc(Sc2ccc([N+](=O)[O-])cc2[N+](=O)[O-])n1,0,0,0,0,68
O=C(Nc1cccc2ncccc12)c1ccc([N+](=O)[O-])o1,-,0,0,-,70
Cc1cc(SCC(=O)c2ccc(O)c(O)c2)nc2ccccc12,0,0,0,0,0
N#C/C(=C/c1cn(CC(=O)O)c2ccccc12)C(=O)Nc1ccccc1,0,0,0,0,0
COc1ccc(NC(=O)CSc2nncn2C)c([N+](=O)[O-])c1,0,0,0,0,38
CC(=O)Nc1ccc(NC(=O)C(=O)N/N=C/c2cccnc2)cc1,0,0,0,0,0
CCCCN(C(=O)c1cccs1)c1c(N)n(Cc2ccccc2)c(=O)[nH]c1=O,-,0,0,-,0
CC(C)[C@H](CO)N(Cc1cccc(F)c1)c1nc(Nc2cccc(Cl)c2)c2ncn(C(C)C)c2n1,-,0,37.0,-,0
Cn1c2ccccc2c(=O)c2cc(C#CC3=CCCCC3)ccc21,-,0,0,-,37
Cc1ccc(OCc2cc(C(=O)N(C)Cc3cc(C4CC4)n[nH]3)no2)cc1C,-,0,0,-,0
CCOC(=O)Cc1csc(NC(=O)c2ccc(NC(C)=O)cc2)n1,0,0,0,0,0
CCN1C(=O)/C(=C2/C=CC=CN2C)SC1=S,0,0,0,0,45.8
COc1ccc(OCC(O)Cn2c(N)nc3c2c(=O)[nH]c(=O)n3C)cc1 (stereo not given),0,0,0,0,0
COc1ccc(C(CC(=O)O)N2Cc3ccccc3C2=O)cc1OC (stereo not given),-,0,0,-,0
CCOC(=O)c1c(-c2ccc(OC)cc2)nc2nonc2c1N,0,0,0,0,0
SMILES,TRPN1 ag,OX1R antag-1,CHO parental Ca,TRPML3 ag,OX1R antag-2
Cn1ncc2c(O/N=C(\N)c3ccc(C(F)(F)F)cc3)ncnc21,0,0,0,0,48.3
CCOC(=O)c1cc(C)sc1NC(=O)CN1CCN(C(=O)c2ccco2)CC1,-,53,87,-,0
CCc1ccc(NC(=O)C2CCN(S(=O)(=O)c3ccc4c(c3)CC(C)N4C(C)=O)CC2)cc1 (stereo not given),-,0,36,-,0
Cc1ccc(C)c(NC(=O)C2CC(O)CN2C(=O)Oc2ccccc2)c1 (stereo not given),-,0,0,-,0
CN(C)c1ccc(/C=C(\C#N)C(=O)OCC(=O)N(C)C2CCS(=O)(=O)C2)cc1 (stereo not given),-,0,0,-,35
CSCCC(NC(=O)c1ccccc1)C(=O)NNC(=O)c1csc(N2CCOCC2)n1 (stereo not given),-,0,0,-,0
O=C1N=c2ccccc2=C1c1sc(Nc2ccc(O)cc2)nc1O,0,-,-,0,-
O=C(COC(=O)c1cc([N+](=O)[O-])ccc1N1CCOCC1)Nc1ccc(Cl)cc1,-,0,0,-,52
Cc1ccc2c(=O)cc(C(=O)NCc3ccccc3)oc2c1C,-,0,0,-,0
COc1cccc(-c2cc(C(=O)Nc3cccc(O)c3)no2)c1,0,0,0,0,71
CC(=O)c1c(C)[nH]c(C(=O)OCC(=O)Nc2ccc(C)cc2[N+](=O)[O-])c1C,0,0,45,0,0

# Bioassay records deposited in PubChem by The Scripps Research Institute Molecular Screening Center.
